Assay results published in ChEMBL document CHEMBL1126618, “Epoxysuccinyl dipeptides as selective inhibitors of cathepsin B” (J Med Chem, 1993).

Species: Rattus norvegicus
Experiment: Second order rate constant for inactivation of rat cathepsin B
Conditions: in vitro
In short: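 Recombinant rat cathepsin B expressed in yeast, activated 15 min on ice in buffer containing 1 mM DTT. Continuous assay at pH 6.0: 50 mM phosphate, 200 mM NaCl, 5 mM EDTA, 10% v/v acetonitrile, 0.5 mM DTT. Substrate CbzPheArgMCA; fluorescence (ex 380, em 440 nm) followed until complete inactivation (typically 5–30 min) to obtain first-order kobs.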

| kinact/Ki | Structure (SMILES) |
| --- | --- |
| 30 M⁻¹ s⁻¹ | CCOC(=O)[C@H]1O[C@H]1C(=O)N[C@@H](CC(C)C)C(=O)N1CCC[C@H]1C(=O)OCc1ccccc1 |
| 8700 M⁻¹ s⁻¹ | CC(C)C[C@H](NC(=O)[C@@H]1O[C@@H]1C(=O)O)C(=O)N1CCC[C@H]1C(=O)OCc1ccccc1 |
| 206 M⁻¹ s⁻¹ | CC(C)CNC(=O)[C@H]1O[C@H]1C(=O)N[C@@H](CC(C)C)C(=O)N1CCC[C@H]1C(=O)OCc1ccccc1 |

Further lines, the molecule ahead of its results:

| Structure (SMILES) | kinact/Ki |
| --- | --- |
| CC(C)C[C@H](NC(=O)[C@@H]1O[C@@H]1C(=O)O)C(=O)N1CCC[C@H]1C(=O)O | 2200 M⁻¹ s⁻¹ |
| CC(C)CNC(=O)[C@H]1O[C@H]1C(=O)N[C@@H](CC(C)C)C(=O)N1CCC[C@H]1C(=O)O | 52000 M⁻¹ s⁻¹ |
| CCOC(=O)[C@H]1O[C@H]1C(=O)N[C@@H](CC(C)C)C(=O)N1CCC[C@H]1C(=O)O | 13800 M⁻¹ s⁻¹ |

Tested on: not listed separately
Experiment: ratio of cathepsin B/papain
Conditions: not given
In short: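 Both enzymes were run in a continuous CbzPheArgMCA fluorescence assay in 50 mM phosphate, 200 mM NaCl, 5 mM EDTA and 10% acetonitrile. Recombinant rat cathepsin B was run at pH 6.0 with 0.5 mM DTT. Papain was run at pH 6.5. In each case kobs was followed until complete inactivation.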

| Ratio | Structure (SMILES) |
| --- | --- |
| 0.3 | CCOC(=O)[C@H]1O[C@H]1C(=O)N[C@@H](CC(C)C)C(=O)N1CCC[C@H]1C(=O)OCc1ccccc1 |
| 0.05 | CC(C)C[C@H](NC(=O)[C@@H]1O[C@@H]1C(=O)O)C(=O)N1CCC[C@H]1C(=O)OCc1ccccc1 |
| 0.1 | CC(C)CNC(=O)[C@H]1O[C@H]1C(=O)N[C@@H](CC(C)C)C(=O)N1CCC[C@H]1C(=O)OCc1ccccc1 |

More lines, now with the values behind:

| Structure (SMILES) | Ratio |
| --- | --- |
| CC(C)C[C@H](NC(=O)[C@@H]1O[C@@H]1C(=O)O)C(=O)N1CCC[C@H]1C(=O)O | 0.07 |
| CC(C)CNC(=O)[C@H]1O[C@H]1C(=O)N[C@@H](CC(C)C)C(=O)N1CCC[C@H]1C(=O)O | 93 |
| CCOC(=O)[C@H]1O[C@H]1C(=O)N[C@@H](CC(C)C)C(=O)N1CCC[C@H]1C(=O)O | 18 |

Target: papain (Carica papaya) (UniProt P00784)
Experiment: Second order rate constant for inactivation of papain
Conditions: in vitro

| kinact/Ki | Structure (SMILES) |
| --- | --- |
| 110 M⁻¹ s⁻¹ | CCOC(=O)[C@H]1O[C@H]1C(=O)N[C@@H](CC(C)C)C(=O)N1CCC[C@H]1C(=O)OCc1ccccc1 |
| 176000 M⁻¹ s⁻¹ | CC(C)C[C@H](NC(=O)[C@@H]1O[C@@H]1C(=O)O)C(=O)N1CCC[C@H]1C(=O)OCc1ccccc1 |
| 2070 M⁻¹ s⁻¹ | CC(C)CNC(=O)[C@H]1O[C@H]1C(=O)N[C@@H](CC(C)C)C(=O)N1CCC[C@H]1C(=O)OCc1ccccc1 |

Continued, molecule first:

| Structure (SMILES) | kinact/Ki |
| --- | --- |
| CC(C)C[C@H](NC(=O)[C@@H]1O[C@@H]1C(=O)O)C(=O)N1CCC[C@H]1C(=O)O | 30000 M⁻¹ s⁻¹ |
| CC(C)CNC(=O)[C@H]1O[C@H]1C(=O)N[C@@H](CC(C)C)C(=O)N1CCC[C@H]1C(=O)O | 558 M⁻¹ s⁻¹ |
| CCOC(=O)[C@H]1O[C@H]1C(=O)N[C@@H](CC(C)C)C(=O)N1CCC[C@H]1C(=O)O | 760 M⁻¹ s⁻¹ |
